Measurements: PMC6160361 (Circulation, 2018)
Like-named read-outs stand apart in the source and are kept apart here.

Experiments:
DRB1*07:01 = DRB1*07:01 (Homo sapiens, UniProt P01903+P01911, A100R/A102G/A103Q/D57E/D86V/E43K/F76Y/K127E/L162R/M171V/P40G/Q125H/Q99D/R33Q/R42Y/R54Q/S133A/S66F/T210M/V115G/Y107V/Y59L/Y89S); assay: MHC class II competitive inhibition binding assay, DRB1*07:01; conditions: experimental competitive peptide binding
Outline: (§1)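 Competitive inhibition assay using purified MHC class II molecules and a high-affinity radiolabelled MHC class II ligand. Binding given as IC50, taken as an approximation of Kd under the assay conditions. Test peptide stock in DMSO at 20 mg/ml, stored at −80°C.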

DRB1*04:01 = DRB1*04:01 (Homo sapiens, UniProt P01903+P01911, A100K/A169T/F76Y/I96L/K127E/L162R/M171V/N62H/P40V/Q125Y/R42H/S133A/S149N/S66Y/V115G/V209L/W38E); assay: MHC class II competitive binding assay, DRB1*04:01; conditions: experimental competitive peptide binding
Outline: as §1

DRB1*13:02 = DRB1*13:02 (Homo sapiens, UniProt P01903+P01911, A100E/A169T/K41T/L162R/M171V/P40S/Q125H/Q178H/Q39Y/Q99D/R42S/S66N/T262R/V115G/W38E/Y61H); assay: MHC class II competitive binding assay, DRB1*13:02; conditions: experimental competitive peptide binding
Outline: as §1

[1] = test system: p18-specific CD4^+ T cells in human PBMC; assay: DRB1*07:01-p18 tetramer staining of human PBMC by flow cytometry; format: cell-based; conditions: sCVD N=14, no sCVD N=15
[2] = test system: DRB1*07:01-p18^+CD4^+ T cells; format: cell-based, human
peritoneal CD4^+ T cells [3] = format: in vivo, mouse
peritoneal CD4^+ T cells [4] = format: in vivo, mouse; conditions: 1x CFA and 1x IFA, N=9-10
peritoneal Tregs = assay: IL-10 production and Nrp-1 of Tregs after p18 immunization; format: in vivo, mouse; conditions: N=7
peritoneal CD4^+ T cells [5] = assay: TCR activation; format: in vivo, mouse
[6] = test system: p18:I-A^b+CD4^+ T cells (peritoneal); assay: p18:I-A^b tetramer staining of peritoneal CD4^+ T cells, Nur77^GFP Apoe^−/− mice; format: in vivo, mouse
[7] = test system: p18:I-A^b+CD4^+ T cells (spleen); assay: p18:I-A^b tetramer staining of splenic CD4^+ T cells; format: in vivo, mouse
splenic CD4^+ T cells = assay: IL-10 ELISPOT of splenic CD4^+ T cells restimulated with p18; format: cell-based, mouse; conditions: splenic CD4^+ T cells with antigen presenting cells and p18, 24 hours; 1xCFA and 1xIFA; N=9-10
Apoe^−/− mice = assay: Aortic atherosclerosis; format: in vivo, mouse; conditions: 50 μg p18, 1xCFA + 4xIFA, western diet 13 weeks; vs adjuvant only; N=8-9
[8] = Plasma lipid analysis of vaccinated Apoe^−/− mice; format: in vivo, mouse; conditions: Supplementary Figure 6; 1xCFA + 4xIFA
Outline: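 Apoe−/− mice immunised 1xCFA + 4xIFA. Whole blood taken by cardiac puncture into EDTA at organ harvest and spun at 3000 × g for 15 min at 4°C. Plasma supernatant stored at −80°C to limit freeze/thaw, then sent for external lipid analysis.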

p18 = conditions: vaccinated Apoe^−/− mice; Supplementary Figure 7
atherosclerosis patients = conditions: GLACIER trial; cited from earlier work
[9] = spleen, vaccinated Apoe^−/− mice

**Q.** With SLFFSAQPFEITAST [p18] as the molecule, how does the “binding to DRB1*07:01” value (DRB1*07:01) read?
**A.** binds

**Q.** What about the “binding to DRB1*04:01” value (DRB1*04:01) of the same molecule?
**A.** binds

**Q.** What about the “binding to DRB1*13:02” value (DRB1*13:02) of the same molecule?
**A.** binds

**Q.** And the “trend in p18-specific CD4^+ T cells in sCVD patients vs no sCVD” value [1]?
**A.** did not reach statistical significance

**Q.** And the “Tregs co-expressing T-bet among DRB1*07:01-p18^+CD4^+ T cells” value ([2]; no sCVD)?
**A.** 1.2±0.5%

**Q.** What about the “FoxP3^+Rorγt^+ cells among p18-specific CD4^+ T cells” value ([2]; patients with sCVD) of the same molecule?
**A.** significant increase

**Q.** And the “Tregs co-expressing RORγt among DRB1*07:01-p18^+CD4^+ T cells” value ([2]; sCVD donors, mean ± SEM)?
**A.** 8.8±3.7%

**Q.** What about the “Tregs co-expressing T-bet among DRB1*07:01-p18^+CD4^+ T cells” value ([2]; sCVD patients) of the same molecule?
**A.** 4.1±1.4%

**Q.** And the “Tregs co-expressing RORγt among DRB1*07:01-p18^+CD4^+ T cells” value ([2]; sCVD^− participants)?
**A.** almost undetectable

**Q.** What about the “fraction of p18-specific CD4^+ T cells that are FoxP3^+ Tregs” value ([2]; women with no sCVD) of the same molecule?
**A.** most

**Q.** What about the “FoxP3 by intracellular staining of CD4^+ T cells” value (peritoneal CD4^+ T cells [3]; Apoe^−/− mice, peritoneal, N=6, compared with YFP result) of the same molecule?
**A.** gave a similar result

**Q.** What about the “CD25^+FoxP3^+CD4^+ T cells of all CD4^+ T cells” value (peritoneal CD4^+ T cells [3]; peritoneal cavity, FoxP3^YFPcreApoe^−/− mice, 2 weeks after immunization, 1xCFA s.c. + 1xIFA i.p., from ~6%, N=7) of the same molecule?
**A.** ~ 12%

**Q.** What about the “abundance of Tregs in peritoneal cavity” value (peritoneal CD4^+ T cells [4]; Apoe^−/− mice on CD or WD) of the same molecule?
**A.** significantly increased

**Q.** What about the “FoxP3^+Tbet^+ cells in peritoneal cavity” value (peritoneal CD4^+ T cells [4]; CD or WD) of the same molecule?
**A.** increased

**Q.** What about the “FoxP3^+GATA3^+ cells in peritoneal cavity” value (peritoneal CD4^+ T cells [4]) of the same molecule?
**A.** only observed in mice fed CD and not in mice fed WD

**Q.** What about the “IL-10-producing cells among all Tregs” value (peritoneal Tregs; FoxP3^+CD4^+ cells, vs adjuvant) of the same molecule?
**A.** significant expansion

**Q.** What about the “inducible Tregs (Nrp-1 negative) among classical Tregs” value (peritoneal Tregs) of the same molecule?
**A.** Most

**Q.** And the “IL-10-producing iTregs (Nrp-1^−FoxP3^+CD4^+)” value (peritoneal Tregs; p18 immunized, from ~12%)?
**A.** ~ 25%

**Q.** What about the “Nur77^GFP+ frequency among CD25^+FoxP3^+ Tregs vs all CD4^+ T cells” value (peritoneal CD4^+ T cells [5]; mice immunized with p18, 24 hours after restimulation) of the same molecule?
**A.** further elevated

**Q.** What about the “CD25^+FoxP3^+ Tregs in Nur77^GFP+ activated cell population” value (peritoneal CD4^+ T cells [5]; p18 immunized mice, N=5-6, adjuvant only showed a similar fraction) of the same molecule?
**A.** significantly enriched

**Q.** What about the “peritoneal p18:I-A^b+CD4^+ T cells, p18-immunized vs adjuvant” value ([6]; Apoe^−/− mice fed CD or WD, Supplementary Figure 5) of the same molecule?
**A.** did not observe any significant differences

**Q.** What about the “ApoB p18-specific (PE- and APC-double positive) CD4^+ T cells” value ([6]; increase vs adjuvant only, peritoneal, 1x CFA and 1x IFA, N=5-6) of the same molecule?
**A.** ~ 3 -fold

**Q.** And the “CD25^+FoxP3^+ Tregs among p18:I-A^b+CD4^+ T cells” value ([6]; peritoneal, p18 immunized, N=5-6)?
**A.** 40%

**Q.** What about the “Nur77^GFP+ cells among p18:I-A^b+CD4^+ T cells” value ([6]; peritoneal, N=5-6) of the same molecule?
**A.** highly enriched

**Q.** What about the “CD25^+FoxP3^+ Tregs among p18:I-A^b–CD4^+ T cells” value ([6]; tetramer-negative cells, peritoneal, p18 immunized, N=5-6) of the same molecule?
**A.** 9%

**Q.** And the “p18:I-A^b+CD4^+ T cells in spleen” value ([7]; IL-10^GFP Apoe^−/− mice, N=4-5)?
**A.** increased

**Q.** And the “FoxP3 expression of splenic p18:I-A^b+CD4^+ T cells vs adjuvant” value ([7]; N=9-10)?
**A.** significantly more

**Q.** And the “splenic bulk FoxP3^+CD4^+ T cells vs adjuvant only” value ([7]; data not shown)?
**A.** did not find a significant difference

**Q.** What about the “IL-10 production of p18:I-A^b+FoxP3^+CD4^+ T cells” value ([7]; spleen, IL-10^GFP Apoe^−/− mice, N=4-5) of the same molecule?
**A.** significantly more than in adjuvant-only controls

**Q.** What about the “IL-10 production of p18:I-A^b–FoxP3^+CD4^+ T cells” value ([7]; spleen, tetramer-negative, N=4-5) of the same molecule?
**A.** did not increase

**Q.** What about the “central memory cells (CD62L^+CD44^+) among memory p18:I-A^b+CD4^+ T cells” value [7, 9] of the same molecule?
**A.** 20%

**Q.** And the “effector memory cells (CD62L^−CD44^+) among memory p18:I-A^b+CD4^+ T cells” value [7, 9]?
**A.** 80%

**Q.** What about the “p18:I-A^b+CD4^+ T cells with memory phenotype (CD44^+)” value [7, 9] of the same molecule?
**A.** Most

**Q.** What about the “IL-10^+ spots (ELISPOT) vs adjuvant only” value (splenic CD4^+ T cells) of the same molecule?
**A.** significantly more

**Q.** And the “reduction of lesion size, aortic arch” value (Apoe^−/− mice)?
**A.** ~ 35%

**Q.** And the “reduction of lesion size, whole aorta” value (Apoe^−/− mice)?
**A.** ~ 35%

**Q.** And the plasma lipids [8]?
**A.** unchanged

**Q.** What about the “IgG1 antibodies to p18 in plasma” value (p18) of the same molecule?
**A.** detected

**Q.** And the “IgG2c antibodies to p18 in plasma” value (p18)?
**A.** detected

B1: recombinant IgG1 antibody to oxLDL: recombinant IgG1 antibody to oxLDL infused in the GLACIER trial (antibody, chains of the INN, looked up, V domains shown)
VH: EVQLLESGGGLVQPGGSLRLSCAASGFTFSNAWMSWVRQAPGKGLEWVSSISVGGHRTYYADSVKGRSTISRDNSKNTLYLQMNSLRAEDTAVYYCARIRVGPSGGAFDYWGQGTLVTVSS
VL: QSVLTQPPSASGTPGQRVTISCSGSNTNIGKNYVSWYQQLPGTAPKLLIYANSNRPSGVPDRFSGSKSGTSASLAISGLRSEDEADYYCASWDASLNGWVFGGGTKLTVL
**Q.** With B1 as the molecule, how does the “efficacy in imaging studies” value (atherosclerosis patients) read?
**A.** failed to show efficacy
